Results taken from article PMC11329366 (Clinical and Translational Science, 2024).

Tests used:
human CYP11B2 (hCYP11B2) = target: T1, human CYP11B2 (hCYP11B2) (Homo sapiens, UniProt P19099); experiment: Assay of hCYP11B2 inhibition; format: biochemical; conditions: from inhibition constants
T1 sequence (P19099 25-503): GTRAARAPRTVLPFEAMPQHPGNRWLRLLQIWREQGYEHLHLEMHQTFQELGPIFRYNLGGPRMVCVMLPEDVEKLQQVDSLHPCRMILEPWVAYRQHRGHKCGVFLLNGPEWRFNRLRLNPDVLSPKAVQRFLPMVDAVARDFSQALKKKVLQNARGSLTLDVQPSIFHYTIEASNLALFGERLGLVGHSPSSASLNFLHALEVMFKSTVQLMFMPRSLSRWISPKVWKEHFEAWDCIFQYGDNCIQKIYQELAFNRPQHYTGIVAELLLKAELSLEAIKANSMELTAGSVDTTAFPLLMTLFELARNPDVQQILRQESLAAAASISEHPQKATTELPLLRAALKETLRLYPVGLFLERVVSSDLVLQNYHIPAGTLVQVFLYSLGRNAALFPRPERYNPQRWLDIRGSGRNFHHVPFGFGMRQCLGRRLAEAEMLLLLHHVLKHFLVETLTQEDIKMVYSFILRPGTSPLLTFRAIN
Summary of the method: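 Enzyme source: mitochondrial fraction of V79 cells stably expressing human CYP11B2 or human CYP11B1. Substrates were 11-DOC (converted to aldosterone, CYP11B2) and 11-deoxycortisol (converted to cortisol, CYP11B1). Inhibition constants came from product-generation rates with the free base. A dual CYP11B1/CYP11B2 reference inhibitor served as positive control.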

[1] = Phase I first-in-human study: plasma and urine pharmacokinetics; format: in vivo
Summary of the method: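 Healthy participants received an oral capsule. SAD: 5–800 mg fasted. MAD: 40, 120 or 360 mg once daily Days 1–7, fed. Females, or males ≥65 y, got a single 100 mg fasted dose, referenced to part 1. Plasma (all parts) and urine (MAD) were analysed non-compartmentally, BLQ=0, linear trapezoidal AUC. Dose proportionality used a power model (slope 95% CI); sex/age used geometric mean ratios (90% CI); fed-vs-fasted was compared informally.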

[2] = Phase I first-in-human study: safety and tolerability; format: in vivo
Summary of the method: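 Randomized, double-blind, placebo-controlled. SAD cohorts had 6 active/2 placebo, with two sentinels dosed ≥24 h before the rest. MAD cohorts had 9 active/3 placebo, dosed daily Days 1–7. Safety data were reviewed before each next cohort. Monitoring covered TEAEs, treatment-related TEAEs, vital signs, 12-lead ECGs, clinical laboratory tests and physical examinations.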

plasma aldosterone = experiment: Phase I pharmacodynamics: plasma aldosterone concentration; format: in vivo, human
Summary of the method: (§1)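 Plasma aldosterone and serum cortisol were followed after single fasted doses and after daily fed dosing. PAC AUC0–24 and cortisol AUC0–72 were derived non-compartmentally. Log AUC was modelled by dose group (pooled placebo), with Day ‑1 log AUC0–24 as covariate. Log change from time-matched Day ‑1 values over 0–24 h used a linear mixed model with unstructured covariance.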

serum cortisol = experiment: Phase I pharmacodynamics: serum cortisol, incl. ACTH challenge; format: in vivo, human
Summary of the method: as §1

plasma renin activity = experiment: Phase I pharmacodynamics: plasma renin activity; format: in vivo, human; conditions: MAD 40 to 360 mg once daily
serum 11-DOC = experiment: Phase I pharmacodynamics: serum 11-DOC; format: in vivo, human; conditions: MAD 40 to 360 mg once daily
serum potassium = experiment: Phase I: serum potassium; format: in vivo, human
Summary of the method: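 Serum potassium was tracked during 7 days of once-daily 40, 120 or 360 mg dosing (fed) and the following washout. The stopping criterion was 6.0 mmol/L potassium.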

[3] = tested on: urinary log10 (10 × Na+/K+) ratio; experiment: Phase I pharmacodynamics: urine sodium and urinary log10; format: in vivo, human
Summary of the method: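 Urine was collected in intervals, and the amounts of sodium and potassium excreted per interval were measured. The urinary log10(10 × Na⁺/K⁺) ratio was calculated per interval after single doses and through 7 days of once-daily 40–360 mg dosing plus washout.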

plasma 11-deoxycortisol = experiment: Phase I pharmacodynamics: plasma 11-deoxycortisol; format: in vivo, human; conditions: MAD, non-ACTH challenge conditions
[4] = MAD Day 6, all multiple-dose levels

SMILES: CC(=O)N[C@H]1CC[C@H](NC(=O)CN2CCN(c3nncc(-c4ccc(C)cc4)n3)CC2)CC1 [lorundrostat, Lorundrostat]
- selectivity for CYP11B2 over CYP11B1 (human CYP11B2 (hCYP11B2)): 374 fold
- estimate of the slope for AUC0–24 versus dose (power model) ([1]; MAD Day 7, 95% CI, 1.060–1.234): 1.147
- steady state achieved by ([1]; MAD once-daily dosing): ~5 days
- estimate of the slope (95% CI) for C max versus dose (power model) ([1]; SAD 5–800 mg): 1.104 (1.043–1.164)
- interindividual variability of exposure parameters (C max and AUC0–∞) ([1]; SAD 5–800 mg): < 20%
- effect of fed state on the PK profile ([1]; first cohort of part 2 (fed) vs part 1 (fasted), exploratory): did not appear to be affected
- half-life ([1]; human, plasma, oral, 5 mg, t 1/2, SAD 5 mg single dose, fasted, mean (SD)): 8.3 h
- half-life ([1]; human, plasma, oral, 10 mg, t 1/2, SAD 10 mg single dose, fasted, mean (SD)): 7.9 h
- half-life ([1]; human, plasma, oral, 40 mg, t 1/2, MAD 40 mg once daily, fed, Day 1, mean (SD)): 5.3 h
- half-life ([1]; human, plasma, oral, 50 mg, t 1/2, SAD 50 mg single dose, fasted, mean (SD)): 9.1 h
- half-life ([1]; human, plasma, oral, 120 mg, t 1/2, MAD 120 mg once daily, fed, Day 1, mean (SD)): 4.4 h
- half-life ([1]; human, plasma, oral, 200 mg, t 1/2, SAD 200 mg single dose, fasted, mean (SD)): 9.9 h
- Tmax ([1]; human, plasma, oral, 360 mg, T max, MAD 360 mg once daily, fed, Day 1, median (minimum, maximum)): 3 h
- half-life ([1]; human, plasma, oral, 360 mg, t 1/2, MAD 360 mg once daily, fed, Day 1, mean (SD)): 4.4 h
- half-life ([1]; human, plasma, oral, 360 mg, t 1/2, MAD 360 mg once daily, fed, Day 7, mean (SD)): 9.2 h
- half-life ([1]; human, plasma, oral, 400 mg, t 1/2, SAD 400 mg single dose, fasted, mean (SD)): 9.7 h
- half-life ([1]; human, plasma, oral, 800 mg, t 1/2, SAD 800 mg single dose, fasted, mean (SD)): 10.5 h
- half-life ([1]; human, plasma, oral, mean t 1/2, MAD Day 7, range over dose groups): 9.1 to 11.9 h
- half-life ([1]; human, plasma, oral, t 1/2, single- and multiple-dose administration): 10 to 12 h
- difference in exposure between females and males ([1]; single 100 mg dose, part 3 vs part 1): no statistically significant difference
- difference in exposure between older adult and younger adult participants ([1]; single 100 mg dose, part 4 vs part 1): no statistically significant difference
- incidence of dizziness (of mild intensity) ([2]; across all cohorts, nine lorundrostat-treated participants, placebo one (3.4%)): 10.3%
- overall incidence of TEAEs ([2]; all lorundrostat-treated participants (41/87), placebo 18/29 [62%]): 47%
- findings in clinical laboratory, vital signs, ECGs, or physical examination ([2]; all parts): no clinically significant findings
- serious TEAEs ([2]; all parts): no serious TEAEs
- tolerability ([2]; all parts, single up to 800 mg, once daily up to 360 mg for 7 days): well tolerated
- ACTH-stimulated aldosterone response compared with placebo (plasma aldosterone; [4]): completely blunted
- maximum decrease of PAC compared with placebo (plasma aldosterone; SAD, at 4 h and 8 h post-dose): ~ 80%
- time for plasma aldosterone to return to baseline (plasma aldosterone; multiple once-daily 120-mg doses): ≤ 16 h
- reduction of PAC (AUC0–24) (plasma aldosterone; single 400- to 800-mg doses): up to 70%
- time for PAC to return to values near baseline (plasma aldosterone; single doses 5–50 mg, post-dose): ≤ 24 h
- duration of the reduction of PAC (plasma aldosterone; single doses 100–800 mg): sustained until 24 h post‐dose
- ACTH-stimulated cortisol response (serum cortisol; [4]): no effect
- change from baseline of serum cortisol concentrations (serum cortisol; MAD, non-ACTH challenge conditions): no relevant changes from baseline
- effect on cortisol (AUC0–72) (serum cortisol; single doses 10 to 800 mg): without effecting cortisol
- plasma renin activity compared with placebo (plasma renin activity): increased
- serum 11-DOC compared with placebo (serum 11-DOC): increased
- maximum mean increase of serum potassium (serum potassium; MAD 40 mg, Day 8): 0.44 mmol/L
- maximum mean increase of serum potassium (serum potassium; MAD 120 mg, Day 7): 0.6 mmol/L
- subjects reaching the stopping criterion for potassium of 6.0 mmol/L (serum potassium; MAD part 2): None
- urine sodium and urinary log10 (10 × Na+/K+) ratio ([3]; MAD Day 1, all dose levels): initially increased
- urine sodium and urinary log10 (10 × Na+/K+) ratio ([3]; MAD Day 7, end of the dosing period): returned to baseline levels
- urinary log10 (10 × Na+/K+) ratio ([3]; MAD, Day 7 to Day 9 (after last dose)): clear reductions
- urine sodium and urinary log10 (10 × Na+/K+) ratio ([3]; SAD, all dose levels): increased
- change from baseline of plasma 11-deoxycortisol concentrations (plasma 11-deoxycortisol): no relevant changes from baseline
